MPTP block – inhibitors of mitochondrial permeability transition pore | isolated mouse mitochondria, Ca2+ swelling absorbance, 30 min | inhibition, % at 10 µM | 360,000 compounds, 1.4% hits;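 active means inhibition of 50% or more, scaled per plate between neutral and stimulator controls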;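 further: 0% = DMSO wells given calcium and 100% = 1 mM EGTA wells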
proCasp3 act – procaspase-3 (human) activation; P42574; recombinant procaspase-3 D3A, Ac-DEVD-pNA absorbance 405 nm; activation, % at 8.5 µM; 330,000 compounds, 0.11% hits; AID 463141;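 active means activation above the mean of all tested compounds plus 3 SD, cut at about 21% in these data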;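 further: 0% = DMSO alone and 100% = DMSO wells spiked with extra 5 µM PC-3 D3A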
Target sequence (P42574 whole entry D9A/D28A/D175A): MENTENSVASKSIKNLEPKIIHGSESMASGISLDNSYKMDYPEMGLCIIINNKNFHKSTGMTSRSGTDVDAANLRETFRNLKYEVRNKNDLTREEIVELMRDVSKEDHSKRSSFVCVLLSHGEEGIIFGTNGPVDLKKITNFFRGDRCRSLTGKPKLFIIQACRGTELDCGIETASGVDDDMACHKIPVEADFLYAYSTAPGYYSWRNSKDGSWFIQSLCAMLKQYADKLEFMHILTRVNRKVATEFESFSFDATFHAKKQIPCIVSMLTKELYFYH
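Test system: Procaspase-3 D3A mutant, all three cleavage aspartates alanine | Dosing: Single dose, 8.5 µM nominal compound, 0.8% DMSO | Schedule: 1 h preincubation, 2 h reaction | Technique: 405 nm absorbance of p-nitroaniline, reads at 0 and 120 min | Repeats: One well per compound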
aDG glyco act – increases alpha dystroglycan glycosylation. AID 624168. 360,000 compounds, 0.22% hits. activation, % at 10 µM. Pro5-aDG cells, alpha-DG glycosylation AlphaScreen (IIH6); 0% Pro5, 100% B10-LARGE cell signal;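 active means activation of at least 8% versus controls, or a plate z-score of at least 8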;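 further: Pro5 are CHO cells carrying HIG-tagged alpha-DG that lacks glycosylation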
NR3A LBD binder – NR3A (human) ligand-binding domain modulation; 340,000 compounds, 2.5% hits; Tm shift relative to glycine control, % at 25 µM; NR3A LBD differential scanning fluorimetry, Tm shift; 0% = protein alone, 100% = glycine-bound protein; AID 1259313;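 active means melting temperature shift of at least 10% of the positive control shift, at one fixed dose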
proCasp7 act – counter-screen for procaspase-3 activators: activators of human procaspase-7; recombinant procaspase-7, Ac-DEVD-pNA absorbance 405 nm; D23A/D198A/D206A triple mutant, cannot self-cleave; scale: DMSO 0, 5 µM enzyme 100; 330,000 compounds, 0.093% hits; P55210; activation, % at 8.5 µM;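 active means percent activation above the screen-wide mean plus 3 SD, cut at about 25% in these data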
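Replicates: singlicate. Assay system: Procaspase-7 triple mutant (PC-7 D3A). Signal: 405 nm absorbance of p-nitroaniline. Times: 1 h preincubation, 2 h reaction. Buffer or medium: Zinc-free HEPES pH 7.4 with 300 mM NaCl, 0.01% Triton X-100. Also added: DEVD-pNA substrate. Benchmarks: DMSO wells as 0%, DMSO with 5 µM added PC-7 as 100%.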
The depositor's hits bear a star; x = not tested or not shown. A selection: hits, their analogues and other compounds. The true share with any hit is near 3.7%.

SMILES	MPTP block	proCasp3 act	aDG glyco act	NR3A LBD binder	proCasp7 act
Cc1ccc(-n2nnnc2SCC(=O)NC2CCS(=O)(=O)C2)c(C)c1 (configuration not stated)	1	x	0	19*	x
CC(C)=CCc1c(O)cc(O)c2c(=O)c3c(CC=C(C)C)c(O)ccc3oc12	x	4	x	26*	9
O=C(OCc1c(-c2ccccc2)ncc2ccccc12)c1ccc(C(F)(F)F)cc1	-1	10	0	-30	-7
CC(C)c1c(C(=O)N/N=C/C=C/c2ccccc2)nnn1-c1nonc1N	0	6	0	17*	3
O=C(CSc1ccc([N+](=O)[O-])cn1)Nc1ccc2[nH]c(=O)[nH]c2c1	0	-1	0	-1	-4
COc1ccc(C2/C=C\CC(NC(=O)OCC3c4ccccc4-c4ccccc43)CC(=O)N2Cc2ccccc2F)cc1 (configuration not stated)	0	-2	0	14*	-4
Cc1ccsc1/C=C/C1=Cc2c(sc(NC(=O)CSc3n[nH]c(N)n3)c2C#N)C(C)(C)C1	1	6	-1	10*	-14
O=C(NCc1cccnc1)Nc1cccc(Cl)c1	2	6	0	1	-5
CCc1nnc(NC(=O)c2ccc(-c3ccc(F)cc3)o2)s1	-1	9	0	16*	8
CSC(=S)NN=C(C)c1cccc(C)n1	-1	x	0	15*	x
COc1ccc(CNC(=O)C2CCC(=O)N(C3CCCCCC3)C2)c(OC)c1 (configuration not stated)	-1	x	0	x	x
Cc1[nH]c2ccccc2c1/C=N/NC(=S)NCc1ccccc1	2	5	0	23*	0
Oc1ccc(Nc2nc(-c3ccccc3)nc3ccccc23)cc1	1	8	0	42*	15
COc1ccc(CCN(C)C(=O)CN2C(=O)NC3(CCCc4ccccc43)C2=O)cc1OC (configuration not stated)	0	-1	0	0	0
O=C1Nc2ccccc2/C1=C/C(=O)c1cccs1	0	-8	0	0	-3
O=C(N/C(=C/c1cccc([N+](=O)[O-])c1)C(=O)N1CCCCC1)c1cccs1	4	1	0	4	2
O=C(N/N=C/c1ccccc1Br)c1cccc(S(=O)(=O)N2CCOCC2)c1	-2	3	0	0	-10
S=C(NCCc1ccccc1)Nc1ccc(Nc2ccccc2)cc1	1	5	2	23*	9
Cc1ccc(S(=O)(=O)N2C[C@H]3C(=O)C[C@@H](c4ccccc4F)N(S(=O)(=O)c4ccc(C)cc4)[C@H]3C[C@H]2c2ccccc2F)cc1	0	x	0	x	x
COc1ccc(CN2C[C@H]3CCCN3c3cc(Br)ccc3S2(=O)=O)cc1	0	-1	0	18*	1
CCCn1c(CN(Cc2ccccc2)Cc2ccccc2)nc2c1c(=O)n(C)c(=O)n2C	0	0	0	14*	7
CC(C)N1CCC(C)(C(=O)Nc2cc(-c3ccccc3)nn2C)C1 (configuration not stated)	0	x	0	x	x
CC(=O)Nc1cc(-c2cccc(C(=O)NCCO)c2)cn2c(-c3cccc(C(F)(F)F)c3)cnc12	-1	x	0	x	x
Cc1cccc(NC(=S)N/N=C/c2c[nH]c3ccccc23)c1	4	-16	0	33*	-19
O=C(O)CS(=O)(=O)c1ccc(Oc2ccc(S(=O)(=O)CC(=O)O)cc2)cc1	x	-6	x	11*	0
SMILES	MPTP block	proCasp3 act	aDG glyco act	NR3A LBD binder	proCasp7 act
COc1ccc(S(=O)(=O)N2CCCCC2)cc1NC(=O)C1CC1(Cl)Cl (configuration not stated)	0	x	0	x	x
COc1ccc(-c2nn(-c3ccccc3)cc2C(=O)N(C)CC(=O)Nc2ccccc2Br)cc1	0	x	0	-5	x
Cc1cc(C(=O)OCC(=O)Nc2cccc(S(=O)(=O)N(C)C)c2)c2ccccc2n1	0	-2	0	-6	15
C/C(=N\NC(=O)CSCc1ccccc1Br)c1cccc([N+](=O)[O-])c1	6	-2	3	22*	3
O=C(O)c1ccc(NS(=O)(=O)c2ccc(N3CCCC3)c([N+](=O)[O-])c2)cc1	0	-10	0	10*	7
CC(=O)Nc1ccc(Nc2nc3ccccc3nc2NS(=O)(=O)c2ccc(Cl)c([N+](=O)[O-])c2)cc1	10	x	0	24*	x
